Results collected from several papers.
Lines come from different studies, so protocols differ.
ALK: ALK tyrosine kinase receptor (ALK, Homo sapiens, UniProt Q9UM73)
ALK C1156Y: ALK tyrosine kinase receptor (ALK, Homo sapiens, UniProt Q9UM73, C1156Y)
ALK L1196M: ALK tyrosine kinase receptor (ALK, Homo sapiens, UniProt Q9UM73, L1196M)

Compound | target | effect on | method | tested at | remaining binding
C[C@H](c1ccc(F)cc1)N(Cc1cccc(C(=O)O)c1)C(=O)c1cnc2ccccc2c1 | ALK | cell-free assay | competition with immobilised ligand | 1 µM | 94%
CN(C)c1nccc(-c2cnn3ncccc23)n1 | ALK C1156Y | binding |  | 1 µM | 71%
COc1cnc(Nc2cccc(S(N)(=O)=O)c2)nc1N1CCN(c2ccccc2)CC1 | ALK C1156Y | binding | competition with immobilised ligand | 1 µM | 100%
CN1CCN(c2ccc(Nc3nccc(-c4cccc([N+](=O)[O-])c4)n3)cc2C(F)(F)F)CC1 | ALK L1196M | binding |  | 10 µM | 76%
CCC(=O)N[C@@H]1CC[C@H](C(=O)N(C)c2ccc(-c3nc4ccccc4o3)cc2)C1 | ALK | cell-free assay | competition with immobilised ligand | 1 µM | 99%
COc1ccnn2ncc(-c3ccnc(N(C)C)n3)c12 | ALK | binding |  | 1 µM | 96%
C=CC(=O)N1CCC(C(=O)NCC(=O)N2CCN(c3nc(-c4cnc(N)nc4C(F)F)nc(N4CCOCC4)n3)CC2)CC1 | ALK L1196M | binding | competition with immobilised ligand | 1 µM | 79%
COc1cnc(Nc2cccc(S(N)(=O)=O)c2)nc1N1CCN(c2ccccc2)C(=O)C1 | ALK C1156Y | binding | competition with immobilised ligand | 1 µM | 96%
O=C(Nc1c[nH]nc1C(=O)NC1CCNCC1)c1cc(F)cc(F)c1 | ALK | binding | competition with immobilised ligand | 1 µM | 91%
COc1ncc2cc3ccccc3nc2c1C#N | ALK | cell-free assay | competition with immobilised ligand | 5 µM | 81%
CNC(=O)[C@@H]1CC[C@@H](n2c(-c3ccc4cnccc4c3)nc3ccc(C(=O)NCc4cccc(C(N)=O)c4)cc32)C1 | ALK C1156Y | binding | competition with immobilised ligand | 1 µM | 100%
NS(=O)(=O)c1cc(NC(=O)Cc2ccccc2)ccc1Oc1cccc(Cl)c1 | ALK C1156Y | cell-free assay | competition with immobilised ligand | 1 µM | 88%
c1cnn2ncc(-c3ccnc(N4CCC45COC5)n3)c2c1 | ALK C1156Y | binding |  | 1 µM | 73%
O=C(NCCCN1CCOCC1)c1ccc(Nc2nccc(-c3cc4ccccc4s3)n2)cc1 | ALK L1196M | binding | competition with immobilised ligand | 1 µM | 100%
CC(C)(C)c1ccc(-c2nc(CBr)nn2-c2cccc(O)c2)cc1 | ALK | cell-free assay | competition with immobilised ligand | 10 µM | 78%
O=C(NCCCN1CCOCC1)c1ccc(Nc2ncc(Cl)c(-c3ccc(Cl)s3)n2)cc1 | ALK C1156Y | binding | competition with immobilised ligand | 1 µM | 61%
CO[C@@H](C)c1c(Nc2ccc([C@H](N(C)C(=O)C3CCS(=O)(=O)CC3)C(F)(F)F)cc2)cnc2cc(Cl)nn12 | ALK L1196M | cell-free assay | competition with immobilised ligand | 1 µM | 100%
Cc1cnc(Nc2ccc(C(=O)N3CCC(N4CCCC4)CC3)cc2)nc1-c1cc2ccccc2s1 | ALK L1196M | binding | competition with immobilised ligand | 1 µM | 82%

Compound | target | effect on | method | tested at | remaining binding
C[C@@H]1CN(c2ccc3ncc(-c4ccc5[nH]nc(C6CC6)c5c4)n3n2)C[C@H](C)O1 | ALK | binding | competition with immobilised ligand | 50 nM | 64%
Nc1ncc2c(n1)-c1c([nH]c3ccc(C#CC4CC4)cc13)CCCC2 | ALK | binding | competition with immobilised ligand | 1 µM | 95%
CN(CCCC(F)(F)F)c1nccc(-c2cnn3ncccc23)n1 | ALK | binding |  | 1 µM | 97%
CC1=C(C#N)[C@@H](c2ccc3[nH]nc(C)c3c2)C(C#N)=C(c2ccc(Cl)cc2)N1 | ALK C1156Y | cell-free assay | competition with immobilised ligand | 1 µM | 100%
CC1CCCN1c1nccc(-c2cnn3ncccc23)n1 (centres unmarked) | ALK C1156Y | binding |  | 1 µM | 48%
C[C@@H]1CN(c2cc(-c3nn(C)c4ccc(OC5(C)CC5)cc34)ncn2)C[C@H](C)O1 | ALK L1196M | cell-free assay | competition with immobilised ligand | 1 µM | 98%
O=C(NCC1CCOCC1)c1n[nH]cc1NC(=O)c1c(F)cccc1F | ALK L1196M | binding | competition with immobilised ligand | 1 µM | 100%
COc1ccc2c(c1)O[C@H](c1ccc(OC)c(OC)c1)C[C@@H]2NC(=O)C1(c2ccc3c(c2)OC(F)(F)O3)CC1 | ALK | cell-free assay | competition with immobilised ligand | 1 µM | 100%
C[C@@H]1CCN(c2nccc(-c3cnn4ncccc34)n2)C1 | ALK C1156Y | binding |  | 1 µM | 91%
FC(F)(F)Oc1cccc(-c2cnc3ccc(-c4ccncc4)nn23)c1 | ALK | cell-free assay | competition with immobilised ligand | 5 µM | 100%
c1cncc(-c2cccc(Nc3nccc(NC4CCCCC4)n3)c2)c1 | ALK L1196M | binding | competition with immobilised ligand | 10 µM | 57%
CN(C)c1nccc(-c2cnc3ncccn23)n1 | ALK | binding |  | 1 µM | 73%
O=C(c1ccc(Nc2ncc(Cl)c(-c3cc4ccccc4s3)n2)cc1)N1CCC(N2CCCC2)CC1 | ALK | binding | competition with immobilised ligand | 1 µM | 68%
C[C@@H](c1ccc(-n2cnc3c(N)ncnc32)cc1)N1CCc2nn(C)c(Cc3ccccc3)c2C1=O | ALK | binding | competition with immobilised ligand | 0.1 µM | 76%
O=C(c1ccc(Nc2nccc(-c3cc4ccccc4s3)n2)cc1)N1CCC(N2CCCC2)CC1 | ALK L1196M | binding | competition with immobilised ligand | 1 µM | 80%
Cc1noc([C@H]2C[C@@H](c3ccc(C(F)(F)F)cc3)CN(C(=O)N3CCS(=O)(=O)C3)C2)n1 | ALK | cell-free assay | competition with immobilised ligand | 1 µM | 100%
N[C@@H]1CCN(c2nccc(-c3cnn4ncccc34)n2)C1 | ALK L1196M | binding |  | 1 µM | 100%
